High-throughput results: PubChem, several laboratories
This is a sample that favours compounds with a hit; in the whole collection about 2.2% have one here.
Scp-1 inhibitor: Scp-1 phosphatase inhibitors, primary screen, biochemical, colorimetric, uHTS; Carboxy-terminal domain RNA polymerase II polypeptide A small phosphatase 1 (Homo …; inhibition, % at 20 µM; Recombinant Scp1, phosphopeptide, malachite green phosphate absorbance; 340,000 compounds, 0.88% hits;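 active = inhibition above about 50% at 20 µM, limit read from the data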
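Test system: SCP-1 catalytic domain; Buffer or medium: Acidic Tris acetate buffer with magnesium and detergent; Also added: Phosphorylated 17-residue peptide substrate; Compound: single 20 µM dose, 1% DMSO; Schedule: enzyme reaction 45 min at room temperature, colour 5 min, stabilisation 30 min; Signal: Phosphate-binding colour reagent, absorbance read at 630 nm.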
GRK2 inh: compounds blocking aptamer binding on GRK2 – biochemical, human GRK2, bead flow cytometry, HTS, primary screen | FAM-aptamer displacement from GRK2 | inhibition of aptamer binding, % at 10 µM | 330,000 compounds, 0.59% hits | AID 488847, 2010;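 active = inhibition of aptamer binding above 40%, roughly 3 SD of noise, on plates passing a quality check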;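 also: median bead fluorescence of bound FAM aptamer so fluorescent compounds give negative values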
LMPTP inh: LMPTP phosphatase inhibitors, primary screen, biochemical, fluorescence intensity, uHTS; Low molecular weight phosphotyrosine protein phosphatase (Homo sapiens), P24666; recombinant LMPTP-A, OMFP fluorogenic substrate; inhibition, % at 20 µM; 360,000 compounds, 0.22% hits; AID 651560, 2012;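 active = compounds that cut the enzyme signal by at least half of the control window in the single-dose screen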
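test system = LMPTP-A | amount = 0.625 nM LMPTP-A final | reagent = fluorogenic phosphatase substrate OMFP at 400 µM final | incubation = 50 min at room temperature | benchmarks = no-enzyme low control, uninhibited high control | medium = Bis-Tris pH 6.0, DTT, detergent | signal = fluorescence intensity of OMFP turnover product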
DNMT1 inh: human DNMT1 methyltransferase inhibitors, primary screen, biochemical, molecular beacon, fluorescence, HinP1I cleavage, uHTS; DNA (cytosine-5)-methyltransferase 1 (Homo sapiens), P26358; inhibition (reported as % activation of signal), % at 10 µM; 360,000 compounds, 0.83% hits; AID 588458, 2011; in the data active = inhibition above about 50%
STEP inh: STEP phosphatase inhibitors, primary screen, biochemical, fluorescence intensity, uHTS; 360,000 compounds, 0.25% hits; AID 588621, 2011; recombinant STEP, OMFP fluorogenic substrate; Tyrosine-protein phosphatase non-receptor type 5 (Homo sapiens), P54829; inhibition, % at 20 µM;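 active = inhibition at 20 µM, scaled per plate between control wells, above about 37%, limit read from the data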
Target sequence (P54829 whole entry, looked up): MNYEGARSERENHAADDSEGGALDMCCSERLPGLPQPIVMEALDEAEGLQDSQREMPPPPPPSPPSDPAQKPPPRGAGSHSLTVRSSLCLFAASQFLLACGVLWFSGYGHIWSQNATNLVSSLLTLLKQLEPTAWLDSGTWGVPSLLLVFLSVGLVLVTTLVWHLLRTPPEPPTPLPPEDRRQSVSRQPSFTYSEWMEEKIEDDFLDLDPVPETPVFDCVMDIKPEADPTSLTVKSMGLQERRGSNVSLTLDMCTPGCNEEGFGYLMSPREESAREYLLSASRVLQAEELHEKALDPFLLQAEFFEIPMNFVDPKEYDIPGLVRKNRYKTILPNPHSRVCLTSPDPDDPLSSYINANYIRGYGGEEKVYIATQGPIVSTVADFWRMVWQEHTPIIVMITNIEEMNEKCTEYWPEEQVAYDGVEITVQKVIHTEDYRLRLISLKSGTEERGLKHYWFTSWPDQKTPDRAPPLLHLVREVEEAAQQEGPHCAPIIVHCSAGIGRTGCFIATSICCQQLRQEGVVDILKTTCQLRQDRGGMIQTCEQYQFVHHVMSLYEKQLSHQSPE
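material = STEP tyrosine phosphatase | reagent = fluorogenic phosphatase substrate OMFP at 25 µM final | doses = single compound dose of 20 µM, 1% DMSO final | schedule = 20 min reaction, room temperature, in the dark | measured by = fluorescence, 480/540 nm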
SUMO1 PPI mod: modulators of SUMO1 protein-protein interactions, primary screen, biochemical, uHTS | Small ubiquitin-related modifier 1 (Homo sapiens), P63165 | SUMO1 binding to a labelled peptide, TR-FRET, 1 h | inhibition, % at 20 µM | 360,000 compounds, 0.33% hits; in the data active = inhibition above about 37%
Target sequence (P63165 whole entry, looked up): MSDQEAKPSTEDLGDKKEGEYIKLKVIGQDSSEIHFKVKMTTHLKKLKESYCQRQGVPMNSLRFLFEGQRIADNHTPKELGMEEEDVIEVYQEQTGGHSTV
Scp1 confirm: Scp-1 phosphatase inhibitors, retest, confirmation, biochemical, colorimetric, single concentration | 2,500 compounds, 61% hits | inhibition, % at 20 µM | recombinant SCP-1 catalytic domain, phosphate release, malachite green absorbance | shares compounds with Scp-1 inhibitor | AID 540281, 2011
MG interference: colorimetric readout interference by compounds, confirmation, artefact control for Scp-1 inhibitor project, biochemical, single concentration; shares compounds with Scp-1 inhibitor; apparent inhibition (interference), % at 20 µM; AID 540313, 2011; Colorimetric interference counterscreen, malachite green absorbance 630 nm; 2,500 tested, under 10 active;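 also: compounds added after enzyme reaction finished so only phosphate colour detection is probed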
Scp1 DSF: Scp-1 binding by thermal shift, confirmation, orthogonal assay for Scp-1 inhibitor project, biophysical, differential scanning fluorimetry; 1,500 compounds, 25% hits; thermal shift relative to vanadate control, % at 40 µM; Recombinant SCP1, Sypro Orange thermal shift Tm; shares compounds with Scp-1 inhibitor; AID 540329, 2011;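 active = substances whose mean melting-temperature shift, as a percentage of the reference inhibitor's shift, reaches about 5.3%, limit read from the data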
Hits are given with their value; i = inactive; nt = not tested or not shown.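 The calls were made as follows, unless noted: active = inhibition of at least 30% at 20 µM; inactive = the rest.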

SMILES | Scp-1 inhibitor | GRK2 inh | LMPTP inh | DNMT1 inh | STEP inh | SUMO1 PPI mod | Scp1 confirm | MG interference | others
CCCNC(=O)C1(C)CCN(Cc2ccc(OCc3ccccc3)cc2)C1 (stereo not drawn) | nt | nt | i | i | i | i | nt | nt
Clc1cc(CSc2ccccc2)nc(-c2ccccc2)n1 | 61 | i | i | i | i | i | 36 | i | Scp1 DSF=i
CC(=O)NC(c1ccccc1)c1nc(-c2ccc(F)c(Cl)c2)cs1 (stereo not drawn) | nt | nt | i | i | i | i | nt | nt
C[C@H](CO)N1C[C@H](C)[C@@H](CN(C)C(=O)Nc2ccccc2)Oc2c(NC(=O)c3ccncc3)cccc2C1=O | 88 | i | i | i | i | i | i | i
CC1(C)CC(NNCCC#N)=CC(=[N+]2CCCC2)C1 | i | i | i | i | i | i | nt | nt
CCOc1ccc(OCCCC(=O)N2CCN(S(=O)(=O)c3ccc(Cl)cc3)CC2)cc1 | 56 | i | i | i | i | i | 79 | i | Scp1 DSF=i
O=C(CN1C(=O)N/C(=C\c2ccccc2OCc2ccc(C(=O)O)cc2)C1=O)Nc1ccc(F)cc1 | 70.3 | i | i | i | i | i | 65.4 | i | Scp1 DSF=i
O=S1(=O)C[C@@H](N2CCC(Cc3ccccc3)CC2)[C@H](COCc2ccccc2)N1 | nt | nt | i | i | i | i | nt | nt
COc1ccc(NC(=O)N(C)C[C@H]2Oc3c(NC(=O)c4ccncc4)cccc3C(=O)N([C@H](C)CO)C[C@@H]2C)cc1 | 61 | i | i | i | i | i | i | i
O=C(O)CCCCCn1c(O)c(C=C2N=c3ccccc3=N2)sc1=S | 74 | i | i | i | i | i | 91 | i | Scp1 DSF=10
CCNC(=O)C1(C)CCCN(C(=O)c2cc3ccccc3s2)C1 (stereo not drawn) | nt | nt | i | i | i | i | nt | nt
O=C(COC(=O)c1ccc(F)cc1Cl)NC1CC1 | nt | nt | i | i | i | i | nt | nt
Cc1cc(C)cc(N(CC(=O)NC2CCCC2)C(=O)CNC(=O)c2cccs2)c1 | i | i | i | i | i | i | nt | nt
O=[N+]([O-])c1ccc(/C=N/Nc2ncc(-c3ccccc3)cn2)cc1 | 67.5 | nt | i | i | i | i | i | i
CC(C)NC(=O)C1Cc2c(-c3ccc(Cl)cc3)ccnc2O1 (stereo not drawn) | nt | nt | i | i | i | i | nt | nt
CN(C)c1ccc(-c2ccnc3c2CC(C)(C(=O)NCc2ccc(F)c(F)c2)O3)cc1 (stereo not drawn) | nt | nt | i | i | i | i | nt | nt
CCCCN1C(=O)C(CC(=O)NCCCN(C)C)CC(C(=O)N2CCOCC2)=C1C (stereo not drawn) | nt | nt | i | i | i | i | nt | nt
COc1ccc(/C=N\NC(=O)c2ccc([N+](=O)[O-])c(C)c2)cc1COc1ccccc1C(N)=O | 67 | i | i | i | i | 54 | 34 | i | Scp1 DSF=i
COc1ccc2c(c1)c(=O)oc1c(C)c(OCc3cc(C(=O)O)oc3C)ccc12 | 93 | i | i | i | i | i | 94 | i | Scp1 DSF=i
O=C(c1cccs1)N1CCc2c([nH]c3ccccc23)C1c1ccc(Cl)cc1 (stereo not drawn) | i | i | i | i | i | i | nt | nt
CCOC(=O)C1=C(C)Nc2ccccc2N/C1=N\S(=O)(=O)c1cc(C(=O)O)ccc1Cl | 50 | i | i | i | i | i | 41 | i | Scp1 DSF=i
O=C1Nc2ccccc2N(C(=O)c2ccc(-c3ccccc3)cc2)C1c1nc2ccccc2[nH]1 (stereo not drawn) | nt | nt | i | nt | nt | i | nt | nt
O=C(Nc1nc(-c2ccccn2)cs1)c1ccco1 | i | i | i | i | i | i | nt | nt
CCOc1nc(Nc2ccc(OC)cc2)nc(OCC)n1 | 67 | i | i | i | i | i | i | i
CN(Cc1cnc2nc(N)nc(N)c2n1)c1ccc(C(=O)NC(CCC(=O)O)C(=O)O)cc1C(F)(F)F (stereo not drawn) | 50.1 | nt | i | i | i | i | i | i
SMILES | Scp-1 inhibitor | GRK2 inh | LMPTP inh | DNMT1 inh | STEP inh | SUMO1 PPI mod | Scp1 confirm | MG interference | others
O=C(CN(c1ccccc1)S(=O)(=O)c1ccc(F)cc1)NC1CCCCCC1 | i | i | i | i | i | i | nt | nt
O=C(NCCc1ccccc1)C1Cc2c(-c3ccc(Cl)cc3)ccnc2O1 (stereo not drawn) | nt | nt | i | i | i | i | nt | nt
O=C(CCCOc1ccc(Cl)cc1Cl)N/N=C/c1cccc([N+](=O)[O-])c1 | 92 | i | i | i | i | i | 55 | i | Scp1 DSF=i
CC(O)/C=C/c1cccc[n+]1C (stereo not drawn) | 96 | i | i | i | i | i | 85 | i | Scp1 DSF=i
C[C@@H]1CN([C@@H](C)CO)C(=O)c2cccc(NS(C)(=O)=O)c2O[C@H]1CN(C)Cc1ccc(Oc2ccccc2)cc1 | i | i | i | i | i | i | nt | nt
COc1ccc(/C=C/C(=O)NCC(=O)N=Nc2c(O)[nH]c3ccc([N+](=O)[O-])cc23)cc1 | 68 | i | i | i | i | i | i | i
CC1CCCC(C)N1c1nnc(NC(=O)Cn2c(=O)oc3ccccc32)s1 (stereo not drawn) | 94.8 | i | i | i | i | i | i | i
CCOC(=O)C1CCCN(C(=O)c2ccc(F)c(C)c2)CC1 (stereo not drawn) | nt | nt | i | i | i | i | nt | nt
O=C(CCc1nnc2ccc(NCc3ccco3)nn12)Nc1ccccn1 | 59 | i | i | i | i | i | 52 | i | Scp1 DSF=i
O=C(O)c1ccc(COc2ccccc2/C=C2/NC(=O)N(c3cccc(Cl)c3)C2=O)cc1 | 66.2 | i | i | i | i | i | 65.1 | i | Scp1 DSF=i
Cc1cc(C(=O)CS(=O)(=O)c2ccc(F)cc2)cc(C)c1O | i | i | i | i | i | i | nt | nt
Cc1cc(N2CCN(C(=O)Oc3ccc([N+](=O)[O-])cc3)CC2)c2ccccc2n1 | nt | nt | 50.5 | nt | nt | i | nt | nt
O=C(O)c1ccc(/C=C/c2ccc3cccc(O)c3n2)cc1 | i | nt | i | i | i | i | nt | nt
